Laboratory results taken from ChEMBL document CHEMBL2346611, “Preliminary structure-activity relationships and biological evaluation of novel antitubercular indolecarboxamide derivatives against drug-susceptible and drug-resistant Mycobacterium tuberculosis strains” (J Med Chem, 2013).
Converted amounts (≈) assume the structure as drawn.

What was measured:
Type in all cases: functional
[1] = tested on: Mycobacterium tuberculosis; experiment: Antitubercular activity against extensively drug resistant Mycobacterium tuberculosis TF274 by microplate Alamar Blue assay
Procedure, shortened: (§1)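 Mycobacterium tuberculosis strains were used: H37Rv, and clinical strains from KwaZulu-Natal (MDR KZN494 and V2475; XDR TF274 and R506). Growth was read by microplate Alamar Blue assay. MIC is the lowest drug concentration giving at least a 90% reduction of the bacterial growth signal. Values are the average of three individual measurements.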

[2] = tested on: Mycobacterium tuberculosis; experiment: Antitubercular activity against multi drug resistant Mycobacterium tuberculosis KZN494 by microplate Alamar Blue assay; procedure, shortened: as §1
[3] = tested on: Mycobacterium tuberculosis; experiment: Antitubercular activity against extensively drug resistant Mycobacterium tuberculosis V2475 by microplate Alamar Blue assay
[4] = tested on: Mycobacterium tuberculosis; experiment: Antitubercular activity against extensively drug resistant Mycobacterium tuberculosis R506 by microplate Alamar Blue assay; procedure, shortened: as §1

| SMILES | MIC90 [1] | MIC90 [2] | MIC90 [3] | MIC90 [4] |
| --- | --- | --- | --- | --- |
| Cc1cc(C)c2cc(C(=O)NC3CCCCC3)[nH]c2c1 | 0.46 µM (≈ 0.124 µg/mL) | 3.7 µM (≈ 1 µg/mL) | 0.93 µM (≈ 0.251 µg/mL) | 0.46 µM (≈ 0.124 µg/mL) |
| Cc1cc(C)c2cc(C(=O)NC3CCCCCC3)[nH]c2c1 | 0.055 µM (≈ 0.0156 µg/mL) | 0.11 µM (≈ 0.0313 µg/mL) | 0.11 µM (≈ 0.0313 µg/mL) | 0.055 µM (≈ 0.0156 µg/mL) |
| Cc1cc(C)c2cc(C(=O)NC3CCCCCCC3)[nH]c2c1 | 0.026 µM (≈ 0.00776 µg/mL) | – | – | 0.0067 µM (≈ 0.002 µg/mL) |
